In ChEMBL document CHEMBL1145212, “Fluorinated diaryl sulfides as serotonin transporter ligands: synthesis, structure-activity relationship study, and in vivo evaluation of fluorine-18-labeled compounds as PET imaging agents” (J Med Chem, 2005):

How the values were obtained:
Rattus norvegicus [1] = experiment: Biodistribution of [18F]AFM in rat thalamus at 120 min postinjection in vivo; format: ADME, organism-based; details: 2 h
Rattus norvegicus [2] = experiment: Biodistribution of [18F]AFM in rat blood at 60 min postinjection in vivo; format: ADME, organism-based; details: 1 h
Outline: (§1)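 Male Sprague-Dawley rats, three per group, received ~20 µCi of the F-18 radioligand in saline by tail-vein injection. Rats were anesthetized with CO2 and decapitated at 10, 30, 60, 90 or 120 min. Blood and brain regions were weighed and gamma-counted. %ID/g was decay- and tail-residual-corrected against F-18 standards made from the injectate and reported as mean ± SD.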

Rattus norvegicus [3] = experiment: Biodistribution of [18F]AFM in rat blood at 10 min postinjection in vivo; format: ADME, organism-based; outline: as §1
Rattus norvegicus [4] = experiment: Biodistribution of [18F]AFM in rat hypothalamus at 30 min postinjection in vivo; format: ADME, organism-based; details: 0.5 h
Outline: (§2)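 Male Sprague-Dawley rats, three per group, given about 20 µCi of F-18 radioligand in saline by tail vein. Sacrificed by decapitation after CO₂ anaesthesia at 10, 30, 60, 90 or 120 min. Brain regions and blood removed, weighed and gamma-counted. %ID was decay-corrected and corrected for residual tail activity against F-18 standards, then converted to %ID/g; mean ± SD.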

Rattus norvegicus [5] = species on record: Rattus norvegicus; experiment: Specific binding of [18F]AFA in frontal cortex of rat pretreated with compound 7d; n=3; format: functional
Rattus norvegicus [6] = experiment: Biodistribution of [18F]-AFM in rat striatum 60 min postinjection in vivo; format: ADME, organism-based; details: 1 h
Outline: (§3)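 Male Sprague-Dawley rats, three per time point, received the F-18 radioligand in saline (~20 µCi per rat at injection) by tail vein. Under CO2 anesthesia they were decapitated at 10, 30, 60, 90 or 120 min. Blood and dissected brain regions were weighed and gamma counted. Activity was decay-corrected, and injected dose was corrected for tail residual activity. Uptake was expressed as %ID/g versus injectate standards, mean ± SD.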

Rattus norvegicus [7] = experiment: Biodistribution of [18F]AFM in rat cerebellum at 90 min postinjection in vivo; format: ADME, organism-based; details: 1.5 h; outline: as §1
Rattus norvegicus [8] = experiment: Biodistribution of [18F]AFM in rat blood at 30 min postinjection in vivo; format: ADME, organism-based; details: 0.5 h; outline: as §1
Rattus norvegicus [9] = experiment: Biodistribution of [18F]AFM in rat striatum at 90 min postinjection in vivo; format: ADME, organism-based; details: 1.5 h
Outline: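 Male Sprague-Dawley rats (three per group) received ~20 µCi of the F-18-labeled ligand in saline by tail vein. They were anesthetized with CO₂ and decapitated at 10, 30, 60, 90 and 120 min. Striatum and other regions were weighed and gamma-counted. Values are decay- and tail-corrected %ID/g against standards made from the injection solution, reported as mean ± SD.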

Rattus norvegicus [10] = experiment: Biodistribution of [18F]AFM in rat hippocampus at 30 min postinjection in vivo; format: ADME, organism-based; details: 0.5 h; outline: as §1
Rattus norvegicus [11] = experiment: Biodistribution of [18F]AFM in rat hypothalamus at 90 min postinjection in vivo; format: ADME, organism-based; details: 1.5 h; outline: as §2
Rattus norvegicus [12] = experiment: Biodistribution of [18F]-AFM in rat thalamus at 30 min postinjection in vivo; format: ADME, organism-based; details: 0.5 h; outline: as §3
Rattus norvegicus [13] = species on record: Rattus norvegicus; experiment: Specific binding of [18F]AFA in striatum of rat pretreated with compound 7d; n=3; format: functional
Rattus norvegicus [14] = experiment: Biodistribution of [18F]AFM in rat thalamus at 90 min postinjection in vivo; format: ADME, organism-based; details: 1.5 h
Rattus norvegicus [15] = experiment: Biodistribution of [18F]AFM in rat thalamus at 10 min postinjection in vivo; format: ADME, organism-based
Rattus norvegicus [16] = experiment: Biodistribution of [18F]-AFM in rat cerebellum at 10 min postinjection in vivo; format: ADME, organism-based; outline: as §3
Rattus norvegicus [17] = experiment: Biodistribution of [18F]AFM in rat frontal cortex at 60 min postinjection in vivo; format: ADME, organism-based; details: 1 h; outline: as §1
Rattus norvegicus [18] = experiment: Biodistribution of [18F]AFM in rat hippocampus at 90 min postinjection in vivo; format: ADME, organism-based; details: 1.5 h; outline: as §2
Rattus norvegicus [19] = experiment: Biodistribution of [18F]AFM in rat striatum at 10 min postinjection in vivo; format: ADME, organism-based; outline: as §2
Rattus norvegicus [20] = experiment: Biodistribution of [18F]-AFM in rat striatum at 120 min postinjection in vivo; format: ADME, organism-based; details: 2 h; outline: as §3
Rattus norvegicus [21] = experiment: Biodistribution of [18F]AFM in rat frontal cortex at 120 min postinjection in vivo; format: ADME, organism-based; details: 2 h; outline: as §1
Rattus norvegicus [22] = experiment: Biodistribution of [18F]AFM in rat frontal cortex at 10 min postinjection in vivo; format: ADME, organism-based; outline: as §1
Rattus norvegicus [23] = experiment: Biodistribution of [18F]AFM in rat blood at 120 min postinjection in vivo; format: ADME, organism-based; details: 2 h; outline: as §1
Rattus norvegicus [24] = experiment: Biodistribution of [18F]AFM in rat hypothalamus at 60 min postinjection in vivo; format: ADME, organism-based; details: 1 h; outline: as §2
Rattus norvegicus [25] = experiment: Biodistribution of [18F]AFM in rat hypothalamus at 120 min postinjection in vivo; format: ADME, organism-based; details: 2 h; outline: as §2
Rattus norvegicus [26] = experiment: Biodistribution of [18F]AFM in rat thalamus at 60 min postinjection in vivo; format: ADME, organism-based; details: 1 h
Rattus norvegicus [27] = experiment: Biodistribution of [18F]AFM in rat frontal cortex at 90 min postinjection in vivo; format: ADME, organism-based; details: 1.5 h; outline: as §1
Rattus norvegicus [28] = experiment: Biodistribution of [18F]AFM in rat cerebellum at 120 min postinjection in vivo; format: ADME, organism-based; details: 2 h; outline: as §1
Rattus norvegicus [29] = experiment: Biodistribution of [18F]AFM in rat hypothalamus at 10 min postinjection in vivo; format: ADME, organism-based; outline: as §2
Rattus norvegicus [30] = experiment: Biodistribution of [18F]-AFM in rat striatum at 30 min postinjection in vivo; format: ADME, organism-based; details: 0.5 h; outline: as §3
Rattus norvegicus [31] = experiment: Biodistribution of [18F]-AFM in rat hippocampus at 60 min postinjection in vivo; format: ADME, organism-based; details: 1 h; outline: as §3
Rattus norvegicus [32] = species on record: Rattus norvegicus; experiment: Specific binding of [18F]-AFA in hippocampus of rat pretreated with compound 7d; n=3; format: functional
Rattus norvegicus [33] = experiment: Biodistribution of [18F]AFM in rat cerebellum at 30 min postinjection in vivo; format: ADME, organism-based; details: 0.5 h; outline: as §1
Rattus norvegicus [34] = experiment: Biodistribution of [18F]AFM in rat hippocampus at 120 min postinjection in vivo; format: ADME, organism-based; details: 2 h; outline: as §1
Rattus norvegicus [35] = species on record: Rattus norvegicus; experiment: Specific binding of [18F]AFA in hypothalamus of rat pretreated with compound 7d; n=3; format: functional
Rattus norvegicus [36] = experiment: Biodistribution of [18F]AFM in rat blood at 90 min postinjection in vivo; format: ADME, organism-based; details: 1.5 h; outline: as §1
Rattus norvegicus [37] = experiment: Biodistribution of [18F]AFM in rat cerebellum at 60 min postinjection in vivo; format: ADME, organism-based; details: 1 h; outline: as §1
Rattus norvegicus [38] = species on record: Rattus norvegicus; experiment: Specific binding of [18F]AFA in thalamus of rat pretreated with compound 7d; n=3; format: functional
Rattus norvegicus [39] = experiment: Biodistribution of [18F]AFM in rat frontal cortex at 30 min postinjection in vivo; format: ADME, organism-based; details: 0.5 h; outline: as §1
Rattus norvegicus [40] = experiment: Biodistribution of [18F]AFM in rat hippocampus at 10 min postinjection in vivo; format: ADME, organism-based; outline: as §1

Work on `CN(C)Cc1ccccc1Sc1ccc(C[18F])cc1N` yielded a Biodistribution (Rattus norvegicus [1]) of 0.56 %ID/g, a Biodistribution (Rattus norvegicus [2]) of 0.1 %ID/g and a Biodistribution (Rattus norvegicus [3]) of 0.37 %ID/g. It also gave a Biodistribution (Rattus norvegicus [4]) of 0.82 %ID/g, a Specific binding (Rattus norvegicus [5]) of 0.31 %ID/g and a Biodistribution (Rattus norvegicus [6]) of 0.57 %ID/g. It also gave a Biodistribution (Rattus norvegicus [7]) of 0.08 %ID/g, a Biodistribution (Rattus norvegicus [8]) of 0.18 %ID/g and a Biodistribution (Rattus norvegicus [9]) of 0.45 %ID/g. For the same compound, the Biodistribution (Rattus norvegicus [10]) was 0.64 %ID/g, the Biodistribution (Rattus norvegicus [11]) was 0.58 %ID/g and the Biodistribution (Rattus norvegicus [12]) was 0.88 %ID/g. The Specific binding (Rattus norvegicus [13]) was 0.53, the Biodistribution (Rattus norvegicus [14]) was 0.5 %ID/g and the Biodistribution (Rattus norvegicus [15]) was 0.72 %ID/g. For the same compound, the Biodistribution (Rattus norvegicus [16]) was 0.33 %ID/g, the Biodistribution (Rattus norvegicus [17]) was 0.71 %ID/g and the Biodistribution (Rattus norvegicus [18]) was 0.36 %ID/g. It also gave a Biodistribution (Rattus norvegicus [19]) of 0.69 %ID/g, a Biodistribution (Rattus norvegicus [20]) of 0.42 %ID/g and a Biodistribution (Rattus norvegicus [21]) of 0.38 %ID/g. For the same compound, the Biodistribution (Rattus norvegicus [22]) was 0.82 %ID/g, the Biodistribution (Rattus norvegicus [23]) was 0.04 %ID/g and the Biodistribution (Rattus norvegicus [24]) was 0.71 %ID/g. It also gave a Biodistribution (Rattus norvegicus [25]) of 0.55 %ID/g, a Biodistribution (Rattus norvegicus [26]) of 0.67 %ID/g and a Biodistribution (Rattus norvegicus [27]) of 0.52 %ID/g. The Biodistribution (Rattus norvegicus [28]) was 0.07 %ID/g, the Biodistribution (Rattus norvegicus [29]) was 0.7 %ID/g and the Biodistribution (Rattus norvegicus [30]) was 0.83 %ID/g. It also gave a Biodistribution (Rattus norvegicus [31]) of 0.45 %ID/g, a Specific binding (Rattus norvegicus [32]) of 0.45 %ID/g and a Biodistribution (Rattus norvegicus [33]) of 0.23 %ID/g. For the same compound, the Biodistribution (Rattus norvegicus [34]) was 0.28 %ID/g, the Specific binding (Rattus norvegicus [35]) was 0.84 and the Biodistribution (Rattus norvegicus [36]) was 0.08 %ID/g. For the same compound, the Biodistribution (Rattus norvegicus [37]) was 0.13 %ID/g, the Specific binding (Rattus norvegicus [38]) was 0.85 %ID/g and the Biodistribution (Rattus norvegicus [39]) was 0.99 %ID/g. It also gave a Biodistribution (Rattus norvegicus [40]) of 0.51 %ID/g.
